Results taken from ChEMBL document CHEMBL1155317, “Design and optimisation of potent gp120-CD4 inhibitors” (Bioorg Med Chem Lett, 2009).

Assays:
[1] = Inhibition of HIV1 NL4-3 gp160 assessed as inhibition of interaction between gp120 and host CD4 receptor by cell-cell fusion assay; parameters: species or system Human immunodeficiency virus 1
[2] = system: Human immunodeficiency virus 1; assay: Antiviral activity against Human immunodeficiency virus 1 NL4-3 infected HeLaP4 cells after 5 days by beta-galactosidase reporter assay; type: functional, organism-based; settings: Human immunodeficiency virus 1, NL4-3, HeLaP4, 120 h
Outline: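 HeLa-P4 cells were premixed with NL4-3 virus and added at 10^5 cells/mL to wells containing diluted compound. Plates were incubated for 5 days at 37 °C in humidified 5% CO₂. Infection was quantified with a β-galactosidase reporter assay.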

[3] = system: Human immunodeficiency virus 1; assay: Antiviral activity against Human immunodeficiency virus 1 isolate 04-116881_VL_338.52; type: functional
Outline: (§1)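 Testing against these strains was contracted out and used the PhenoSense phenotypic antiviral assay.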

[4] = system: Human immunodeficiency virus 1; assay: Antiviral activity against Human immunodeficiency virus 1 isolate 04-116880_VL_696.65; type: functional; outline: as §1
[5] = system: Human immunodeficiency virus 1; assay: Antiviral activity against Human immunodeficiency virus 1 isolate 04-116870_VL_181.51; type: functional; outline: as §1
[6] = system: Human immunodeficiency virus 1; assay: Antiviral activity against Human immunodeficiency virus 1 isolate 04-116869_VL_833.52; type: functional; outline: as §1
[7] = system: Human immunodeficiency virus 1; assay: Antiviral activity against Human immunodeficiency virus 1 isolate 04-116875_VL_279.69; type: functional; outline: as §1
[8] = system: Human immunodeficiency virus 1; assay: Antiviral activity against Human immunodeficiency virus 1 isolate 04-116890_VL_781.45; type: functional; outline: as §1
Rattus norvegicus [9] = assay: Unbound clearance in rat at 1 mg/kg, iv and 1 mg/kg, po; type: ADME, organism-based; settings: in vivo
[10] = Fraction of compound absorbed in rat at 1 mg/kg, iv and 1 mg/kg, po; type: ADME, organism-based; settings: in vivo, read-out: Fabs
[11] = system: Human immunodeficiency virus 1; assay: Antiviral activity against Human immunodeficiency virus 1 isolate 04-116883_VL_432.63; type: functional; outline: as §1
[12] = system: Human immunodeficiency virus 1; assay: Antiviral activity against Human immunodeficiency virus 1 isolate 04-116878_VL_241.32; type: functional; outline: as §1
[13] = system: Human immunodeficiency virus 1; assay: Antiviral activity against Human immunodeficiency virus 1 isolate 04-116871_VL_781.69; type: functional; outline: as §1
[14] = system: Human immunodeficiency virus 1; assay: Antiviral activity against Human immunodeficiency virus 1 isolate 04-116872_VL_186.32; type: functional; outline: as §1
[15] = Half life in rat at 1 mg/kg, iv and 1 mg/kg, po; type: ADME, organism-based; settings: in vivo
[16] = Bioavailability in rat at 1 mg/kg; type: ADME, organism-based; settings: in vivo
[17] = system: Human immunodeficiency virus 1; assay: Antiviral activity against Human immunodeficiency virus 1 isolate 04-116876_VL_969.72; type: functional; outline: as §1
[18] = system: Human immunodeficiency virus 1; assay: Antiviral activity against Human immunodeficiency virus 1 isolate 04-116889_VL_440.85; type: functional; outline: as §1
[19] = system: Human immunodeficiency virus 1; assay: Antiviral activity against Human immunodeficiency virus 1 isolate 04-116873_VL_754.51; type: functional; outline: as §1
[20] = system: Human immunodeficiency virus 1; assay: Antiviral activity against Human immunodeficiency virus 1 isolate 04-116892_VL_534.93; type: functional; outline: as §1
[21] = system: Human immunodeficiency virus 1; assay: Antiviral activity against Human immunodeficiency virus 1 isolate 04-116886_VL_578.66; type: functional; outline: as §1
[22] = system: Human immunodeficiency virus 1; assay: Antiviral activity against Human immunodeficiency virus 1 isolate 04-116893_VL_193.95; type: functional; outline: as §1
[23] = system: Human immunodeficiency virus 1; assay: Antiviral activity against Human immunodeficiency virus 1 isolate 04-116868_VL_518.14; type: functional; outline: as §1
[24] = system: Human immunodeficiency virus 1; assay: Antiviral activity against Human immunodeficiency virus 1 isolate 04-116882_VL_624.75; type: functional; outline: as §1
[25] = system: Human immunodeficiency virus 1; assay: Antiviral activity against Human immunodeficiency virus 1 isolate 04-116885_VL_530.54; type: functional; outline: as §1
[26] = Clearance in rat at 1 mg/kg, iv and 1 mg/kg, po; type: ADME, organism-based; settings: in vivo
Rattus norvegicus [27] = assay: Unbound volume of distribution in rat at 1 mg/kg, iv and 1 mg/kg, po; type: ADME, organism-based; settings: in vivo
[28] = system: Human immunodeficiency virus 1; assay: Antiviral activity against Human immunodeficiency virus 1 isolate 04-116877_VL_938.28; type: functional; outline: as §1
[29] = system: Human immunodeficiency virus 1; assay: Antiviral activity against Human immunodeficiency virus 1 JRCSF; type: functional, Human immunodeficiency virus type 1 (JRCSF ISOLATE); outline: as §1
[30] = system: Human immunodeficiency virus 1; assay: Antiviral activity against Human immunodeficiency virus 1 isolate 04-116874_VL_560.34; type: functional; outline: as §1
[31] = Metabolic stability in human liver microsomes assessed as half life; type: ADME, Microsome
[32] = system: Human immunodeficiency virus 1; assay: Antiviral activity against Human immunodeficiency virus 1 isolate 04-116888_VL_113.66; type: functional; outline: as §1
[33] = system: Human immunodeficiency virus 1; assay: Antiviral activity against Human immunodeficiency virus 1 isolate 04-116867_VL_837.51; type: functional; outline: as §1
[34] = system: Human immunodeficiency virus 1; assay: Antiviral activity against Human immunodeficiency virus 1 isolate 04-116879_VL_988.03; type: functional; outline: as §1
[35] = system: Human immunodeficiency virus 1; assay: Antiviral activity against Human immunodeficiency virus 1 isolate 04-116884_VL_328.45; type: functional; outline: as §1
[36] = system: Human immunodeficiency virus 1; assay: Antiviral activity against Human immunodeficiency virus 1 HXB2; type: functional; outline: as §1

CNC(=O)c1cc(OC)c(O[C@@H](C)C(=O)N2CCN(c3nccc4[nH]ccc34)C[C@H]2C)cn1
IC50 [1]: 29 nM
IC50 [2]: > 1000 nM

Cc1n[nH]c2cccc(OC(C)C(=O)N3CCN(C(=O)c4ccccc4)C[C@H]3C)c12 (stereo not given in full)
IC50 [1]: 16 nM
IC50 [2]: 36 nM

CNc1nccc2c(O[C@@H](C)C(=O)N3CCN(C(=O)c4ccccc4)C[C@H]3C)cccc12
IC50 [1]: 61 nM

CNC(=O)c1cc(OC)c(O[C@@H](C)C(=O)N2CCN(c3nccc4ccccc34)C[C@H]2C)cn1
IC90 [3]: 201 nM
IC90 [4]: 276 nM
IC90 [5]: 6 nM
IC90 [6]: 24 nM
IC90 [7]: 14 nM
IC90 [8]: 144 nM
CL free (Rattus norvegicus [9]): 198 mL/min/kg
Fa [10]: 100%
IC90 [11]: > 666 nM
IC90 [12]: 230 nM
IC90 [13]: 0.5 nM
IC90 [14]: 36 nM
IC50 [1]: 0.29 nM
half-life [15]: 30 min
bioavailability [16]: 21%
IC90 [17]: 37 nM
IC90 [18]: 5 nM
IC90 [19]: 1.3 nM
IC90 [20]: 199 nM
IC90 [21]: 120 nM
IC90 [22]: 23 nM
IC90 [23]: 1 nM
IC90 [24]: 3 nM
IC90 [25]: 8 nM
clearance [26]: 48 mL/min/kg
IC50 [2]: 0.12 nM
Vdu (Rattus norvegicus [27]): 9.4 L/kg
IC90 [28]: 2 nM
IC90 [29]: 0.3 nM
IC90 [30]: 5 nM
half-life [31]: 4 min
IC90 [32]: 324 nM
IC90 [33]: 40 nM
IC90 [34]: 8 nM
IC90 [35]: 0.8 nM
IC90 [36]: 1.4 nM

CNC(=O)c1cc(OC)c(O[C@@H](C)C(=O)N2CCN(c3nccn3CC3CC3)C[C@H]2C)cn1
IC50 [1]: 1900 nM

CNC(=O)c1nccc2c(O[C@@H](C)C(=O)N3CCN(C(=O)c4ccccc4)C[C@H]3C)cccc12
CL free (Rattus norvegicus [9]): 90 mL/min/kg
Fa [10]: 55%
IC50 [1]: 21 nM
half-life [15]: 30 min
bioavailability [16]: 45%
clearance [26]: 41 mL/min/kg
IC50 [2]: 1.5 nM
Vdu (Rattus norvegicus [27]): 3.5 L/kg

CNC(=O)c1cc(OC)c(O[C@@H](C)C(=O)N2CCN(c3nccc4[nH]ncc34)C[C@H]2C)cn1
IC50 [1]: 24 nM
IC50 [2]: 6 nM

CNc1ccc2c(O[C@@H](C)C(=O)N3CCN(C(=O)c4ccccc4)C[C@H]3C)cccc2n1
CL free (Rattus norvegicus [9]): 129 mL/min/kg
Fa [10]: 60%
IC50 [1]: 5 nM
half-life [15]: 54 min
bioavailability [16]: 42%
clearance [26]: 27 mL/min/kg
IC50 [2]: 13 nM
Vdu (Rattus norvegicus [27]): 10.5 L/kg
